In the library only some 3% were active in any assay of this set; here they are far more common.
SENP1 inh: inhibitors of human SENP1 SUMO protease catalytic domain | Q9P0U3 | recombinant SENP1 catalytic domain, CyPet-SUMO1-YPet FRET cleavage | inhibition, % at 10 µM | 0.21% of 360,000 active;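 active = inhibition at least 30% at 10 µM, raw YFP signal under a set limit, fluorescence ratio 0.5 to 1.5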;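 note: 0% = enzyme with DMSO and 100% = no enzyme wells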
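Controls: no-enzyme wells low, DMSO-plus-enzyme wells high control. Test system: human recombinant His6-tagged SENP1 catalytic domain enzyme. Reagent: SFCypet-SUMO1-SFYpet FRET protein substrate, 25 nM final. Doses: one dose per compound, 10 µM, 0.5% DMSO. Detection: FRET, CFP and YFP emission. Timing: 50 min reaction at room temperature.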
Exocytosis inh: lytic granule exocytosis inhibition; inhibition, % at 10 µM; 0.66% of 360,000 active; AID 651702; TALL-104 LAMP-1 surface exposure, flow cytometry; cells stimulated with thapsigargin and PMA;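 active = inhibition above about 55%, limit read from the data; inconclusive = no clear call, values can overlap the other calls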
Cardio protect: myocardial damage modulation in H9c2 cells | H9c2 cardiomyocytes, H2O2 injury protection, ATPLite, 2 h | protection from H2O2 cell death, % at 20 µM | AID 588492 | 0.63% of 360,000 active;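 active = compounds giving at least 50% protection of heart cells from peroxide-induced death in the single-dose screen, raw or plate-pattern-corrected value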;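 note: 0% = DMSO wells with peroxide and 100% = DMSO wells without peroxide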
DSG3 Ab inh: blocks pemphigus antibody binding to human desmoglein-3; binding (percent of control), % at 10 µM; 0.48% of 310,000 active; P32926; DSG3-coupled beads, scFv-anti-DSG3-GFP binding, flow cytometry; stronger effect = lower value;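 active = binding more than 3 SD below its plate's average and above zero; inconclusive = below that plate limit but binding exactly zero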;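 note: hits lower antibody fragment binding to DSG3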
HNF4A DNA FP: change in binding of human HNF4 alpha to DNA; activity change, % at 10 µM; 0.3% of 360,000 active; HNF4a-FITC DNA binding, fluorescence polarization, 1 h; P41235; in the data active = activity change above about 30%, passing the limit was not always enough
Target sequence (P41235 whole entry, looked up): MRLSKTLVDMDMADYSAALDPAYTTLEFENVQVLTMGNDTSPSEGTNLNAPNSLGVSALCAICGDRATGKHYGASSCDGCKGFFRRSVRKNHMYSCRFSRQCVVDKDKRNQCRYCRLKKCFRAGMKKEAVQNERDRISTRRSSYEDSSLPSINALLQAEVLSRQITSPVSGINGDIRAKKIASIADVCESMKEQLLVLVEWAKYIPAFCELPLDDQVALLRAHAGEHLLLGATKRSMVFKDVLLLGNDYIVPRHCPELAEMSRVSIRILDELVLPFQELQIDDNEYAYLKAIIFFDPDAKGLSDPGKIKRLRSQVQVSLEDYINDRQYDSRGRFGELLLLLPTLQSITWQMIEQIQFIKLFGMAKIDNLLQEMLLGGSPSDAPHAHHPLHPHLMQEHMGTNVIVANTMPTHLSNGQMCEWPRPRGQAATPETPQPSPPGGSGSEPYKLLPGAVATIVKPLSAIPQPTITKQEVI
Myeloid diff MLP: compounds promoting myeloid differentiation; ER-HoxA9 myeloid progenitors, lysozyme-GFP differentiation, flow cytometry; calls only at 10 µM; 1% of 360,000 active; AID 624256;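 active = normalized GFP-positive differentiation at or above the plate's own cutoff, the solvent-only control mean plus 3 SD; inconclusive = no clear call, values can overlap the other calls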;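 note: cells exposed to compound for four days before flow analysis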
SENP1 inh conf: SENP1 (human) inhibition, single concentration confirmation; shares compounds with SENP1 inh; recombinant SENP1, CyPet-SUMO1-YPet FRET cleavage; inhibition, % at 10 µM; 34% of 520 active; AID 651678; in the data active = inhibition mostly above about 35%, no sharp cut-off; inactive = mostly below about 32%;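 note: 0% = enzyme with DMSO and 100% = no enzyme control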
SENP1 kinetic: confirmation of human SENP1 SUMO protease inhibitors, kinetic; recombinant SENP1, CyPet-SUMO1-YPet FRET kinetic cleavage; inhibition, % at 10 µM; shares compounds with SENP1 inh; 26% of 520 active; in the data active = inhibition mostly above about 32%, no sharp cut-off; inactive = mostly below about 29%;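 note: 0% = DMSO with enzyme and 100% = no enzyme substrate only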
Starred values were filed as active, the others as inactive; i = inactive; ? = inconclusive; nt = no result given.

SMILES	SENP1 inh	Exocytosis inh	Cardio protect	DSG3 Ab inh	HNF4A DNA FP	Myeloid diff MLP	SENP1 inh conf	SENP1 kinetic
O=C(Nc1ccc(Cc2ccncc2)cc1)c1cccc([N+](=O)[O-])c1	2	12	-6	90	-1	i	nt	nt
COc1ccc(-c2ccc3c(c2)S(=O)(=O)c2cccc(C(=O)NCCOc4ccccc4Cl)c2C3=O)cc1OC	29*	-7	2	94	-17	i	14	16
CN1CCCN(C(=O)CNC(=O)c2ccccc2Br)CC1	-1	-4	3	102	-1	i	nt	nt
COc1ccc(/C=N/OC/C(O)=C(\C#N)c2nc3ccccc3[nH]2)cc1	-31	-2	-12	97	3	i	nt	nt
CCC(=O)N/N=C/c1ccc(-c2ccc([N+](=O)[O-])cc2)o1	-27	2	8	102	-10	i	nt	nt
CCOc1ccc(Cn2c3ccc(OC)cc3c3nc4ccccc4nc32)cc1OC	42*	-2	11	105	-14	i	68*	48*
Brc1cc(Br)c2nc3c(cc2c1)CCC3	33*	2	-2	106	7	i	3	7
c1ccc(CN2CCN(C3=Nc4cccc5cccc3c45)CC2)cc1	83*	26	-2	113	2	i	89*	53*
O=C(NC(Cc1ccccc1)C(=O)O)/C(=C\c1ccc([N+](=O)[O-])cc1)NC(=O)c1ccco1 (centres undefined)	33*	-5	4	99	3	i	2	4
COc1ccc(NC(=O)CSc2nnc(C)c3ccccc23)cc1	12	-2	27	160	15	i	nt	nt
COc1ccc2c(c1)c1nc3ccccc3nc1n2Cc1ccc(OC)c(OC)c1	39*	-2	1	nt	-7	i	63*	52*
Cc1cccc(-n2c(=O)c3c4c(sc3n3c(=S)[nH]nc23)CCC4)c1	7	2	-2	nt	2	i	nt	nt
O=C(NCCSCc1ccccc1)c1ccc(C2SCC(=O)N2Cc2ccccc2)cc1 (centres undefined)	63*	-2	-1	91	7	i	45*	50*
N#C/C(=C\C=C\c1ccccc1[N+](=O)[O-])c1nc(-c2ccc3c(c2)OCO3)cs1	54*	0	3	107	6	i	4	13
CCOC(=O)/C(C#N)=C\c1ccc(OC)c(OC)c1	1	-3	-1	99	-7	i	nt	nt
COc1cc(N)c(C(=O)c2nccc3cc(OC)c(OC)cc23)cc1OC	2	0	0	122	-1	nt	nt	nt
CCCNC(=O)c1ccc2c(=O)c(O)c(C)[nH]c2c1	0	-4	6	104	-3	i	nt	nt
Cc1ccc(-c2nc3ncccn3c2Nc2ccc3c(c2)OCCO3)o1	53*	1	11	98	38*	i	19	14
COc1ccc(NC(=O)c2cccc3cccnc23)cc1S(N)(=O)=O	-8	1	0	100	4	i	nt	nt
O=C1C(Cl)=C(Nc2ccccc2O)C(=O)N1CCc1ccccc1	41*	0	-7	118	13	i	17	15
Nc1nc(N)c2sc3nc(C(F)(F)F)cc(C(F)(F)F)c3c2n1	68*	1	-14	nt	6	i	35*	25
O=C(CN1CCN(C(=O)C2CC2)CC1)Nc1cc(C(F)(F)F)cc(C(F)(F)F)c1	1	-5	2	113	-4	i	nt	nt
O=C(O)Cn1c(O)c(C2=c3ccccc3=NC2=O)sc1=O	66*	-12	0	99	36	i	67*	36*
Nc1ccc(C2CCCc3nonc32)c2nonc12 (centres undefined)	35*	0	10	nt	-1	i	51*	28
CCN(CC)c1ccc(N=C2C=CC(=O)C=C2NC(C)=O)cc1	66*	2	-13	nt	-5	i	14	12
SMILES	SENP1 inh	Exocytosis inh	Cardio protect	DSG3 Ab inh	HNF4A DNA FP	Myeloid diff MLP	SENP1 inh conf	SENP1 kinetic
COC(=O)[C@@]12C[C@@H](CC(=O)NCc3cccc4ccccc34)C(=O)N(Cc3ccccc3)C1=CCC(C)(C)C2	0	2	nt	nt	2	i	nt	nt
COc1ccc(-c2ccc3c(c2)S(=O)(=O)c2cccc(C(=O)NCc4ccccc4Cl)c2C3=O)cc1OC	58*	-2	0	94	-2	i	15	17
NC(N)=NCCCS(=O)(=O)Nc1ccc(Nc2c3ccccc3nc3cc([N+](=O)[O-])ccc23)cc1	51*	5	0	93	-25	nt	35	6
Cc1ccc(OCC(=O)Nc2ccc3c(c2)C(=O)NC3=O)cc1	1	-12	-9	118	-1	i	nt	nt
CCOC(=O)/C(C#N)=C/c1cc2ccccc2nc1N1CCOCC1	67*	1	4	127	0	i	35	20
Cc1[nH]n(-c2ccccc2)c(=O)c1C(=O)c1ccccc1	0	4	5	103	-15	i	nt	nt
O=C(C[n+]1cccc2ccccc21)c1ccc(Cl)cc1	43*	3	4	208	-3	i	4	6
COc1cccc(C(C)(O)c2nc(-c3cnc4ccccc4c3)cs2)c1 (centres undefined)	0	1	-29	nt	3	i	nt	nt
O=C(Nc1nc(-c2cccnc2)cs1)c1cccc([N+](=O)[O-])c1	2	-1	-13	100	-1	i	nt	nt
CC1(C)O[C@H]2CC(=O)OC[C@]23[C@H]2CC[C@@]4(C)[C@H](c5ccoc5)OC(=O)[C@H]5O[C@]54[C@]2(C)[C@@H](O)C[C@@H]13	2	11	0	101	-5	i	nt	nt
Cc1ccc(S(=O)(=O)Nc2cccc(-c3ccc(N4CCCCCC4)nn3)c2)cc1	-2	2	-2	97	0	i	nt	nt
COc1ccccc1-n1cc(-c2ccc([N+](=O)[O-])cc2)[nH]c1=S	43*	0	-1	nt	2	i	11	5
Cc1cccc(NC(=S)N2CCN(c3ccc(F)cc3)CC2)c1	2	-2	-13	101	0	i	nt	nt
CN1CCN(C2=Nc3c(Cl)cc(Cl)c4cccc2c34)CC1	82*	7	-2	93	1	i	101*	57*
Cc1ccc(F)cc1NC(=O)C1C2CCC(O2)C1C(=O)O (centres undefined)	-1	-8	6	91	-3	i	nt	nt
COc1ccc(CNC(=O)c2ccc(Cn3cc(Br)cn3)o2)cc1	-3	-13	-3	106	0	i	nt	nt

Screening data: PubChem BioAssay, several laboratories
